# PubChem BioAssay AID624205 (Southern Research Specialized Biocontainment Screening …, 2012)
# Several values for one entry are separate records, joined by “and”; a condition that tells them apart may be missing. Identical values can stand only once. Records with an inconclusive call do not appear. Activity calls are given as the source filed them.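 How the source made its calls: active means viability under 80% at one or more tested concentrations, counted as toxic; inconclusive means replicate runs disagree on the viability criterion; inactive means viability at or above 80% at every dose.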
# System: Vero E6 viability, CellTiter-Glo luminescence, 72 h
# Test: viability loss in Vero kidney cells – cell-based, set 3, cytotoxicity control for PfM18AAP inhibitor project, dose response (AID 624205)
# Conditions: not given
# Method in brief: (§1)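 System – Vero E6 cells · Amount – 3000 cells per well · Technique – CellTiter-Glo luminescence · Controls – DMSO vehicle wells · Timing – 72 h compound treatment, 37 °C · Read-out – % viability and 4-parameter CC50 · Dosing – 2-fold compound dilution series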
row,SMILES,CC50
1,COc1cc(Br)c(CCNc2c3c(nc4ccccc24)CCCC3)cc1OC,20.1 µM
2,CCN(CC)Cc1cc(Nc2ccnc3cc(Cl)ccc23)ccc1O,40.1 µM
3,CCN(CCc1ccc(O)c(O)c1)c1c2ccccc2nc2ccccc12,34.6 µM
4,CN(CCCc1ccc(O)c(O)c1)c1c2ccccc2nc2ccccc12,21.9 µM
5,COc1cc(Br)c(CCNc2ccnc3ccccc23)cc1OC,15.9 µM
6,COc1ccc(C2CCN(c3ccnc4ccccc34)CC2)cc1OC,23.7 µM
7,COc1cc(Br)c(CCNc2c3ccccc3nc3ccccc23)cc1OC,5.03 µM
8,COc1ccc(CCCN(C)c2c3ccccc3nc3ccccc23)cc1OC,9.23 µM
9,COc1ccc(CCNc2ccnc3cc(Cl)ccc23)cc1OC,41.6 µM
10,CC(C)(CNc1ccnc2ccccc12)c1ccc(O)c(O)c1,15 µM
11,CCOc1ccc2nccc(N(C)CCc3ccc(OC)c(OC)c3)c2c1,41 µM
12,CCN(CCc1ccc(OC)c(OC)c1)c1c2ccccc2nc2ccccc12,15.4 µM
13,COc1ccc(CCN(C)c2c3ccccc3nc3ccccc23)cc1OC,12.9 µM and 9.77 µM
14,Nc1c2ccccc2nc2ccccc12,10.3 µM

# System: not listed separately
# Test: as above
# Conditions: Vero E6 viability, CellTiter-Glo luminescence, 72 h; at 50 µM (top of the series)
# Method in brief: as §1
row,SMILES,viability
1,COc1ccc(CCNC(=O)c2cc(C)ccc2N)cc1OC,95.6% (inactive)
2,Oc1ccc(CCCNc2c3c(nc4ccccc24)CCCC3)cc1O,92.3% (inactive)
3,COc1ccc(CCN(C)c2cc(C)nc3ccccc23)cc1OC,80.7% (inactive)
4,CC(Cc1ccc(O)c(O)c1)Nc1ccnc2ccccc12 (stereo not given),83.9% (inactive)
5,Oc1cccc(CCNc2ccnc3ccccc23)c1O,93.2% (inactive)
6,Cc1cc(N(C)CCc2ccc(O)c(O)c2)c2ccccc2n1,89.8% (inactive)
7,Cc1cccc2c(NCCc3ccc(O)c(O)c3)ccnc12,95.1% (inactive)
8,CN(CCCc1ccc(O)c(O)c1)c1ccnc2ccccc12,88.4% (inactive)
9,CN(CCc1ccc(O)c(O)c1)c1ncnc2ccccc12,95.4% (inactive)
10,CN(CCc1ccc(O)c(O)c1)c1ccnc2c(F)cccc12,86% (inactive)
11,COc1ccc(CCN(C)c2ncnc3ccccc23)cc1OC,85.7% (inactive)
